# In ChEMBL document CHEMBL2157880, “Synthesis, antimycobacterial and antibacterial activity of ciprofloxacin derivatives containing a N-substituted benzyl moiety” (2012):
# What was measured:
# Assay type in all cases: functional
# [1] = test system: Staphylococcus epidermidis; assay: Antibacterial activity against methicillin-resistant Staphylococcus epidermidis 10-10 after 18 to 24 hrs by NCCLS method
# Method in brief: (§1)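 Incubated at 35 °C for 18–24 h under NCCLS (M100-S11) standards. MIC was read as the lowest concentration giving complete inhibition of visible bacterial growth.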
# Klebsiella pneumoniae [2] = assay: Antibacterial activity against extended spectrum beta-lactamases producing Klebsiella pneumoniae 10-2 after 18 to 24 hrs by NCCLS method
# Method in brief: (§2)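 Standard NCCLS (M100-S11) MIC testing against Gram-positive and Gram-negative strains. Plates were incubated at 35 °C for 18–24 h. The MIC was read as the lowest concentration giving complete inhibition of visible bacterial growth.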
# Staphylococcus aureus [3] = assay: Antibacterial activity against methicillin-resistant Staphylococcus aureus 10-15 after 18 to 24 hrs by NCCLS method; method in brief: as §1
# Escherichia coli [4] = assay: Antibacterial activity against Escherichia coli 10-2 after 18 to 24 hrs by NCCLS method; method in brief: as §2
# Staphylococcus aureus [5] = assay: Antibacterial activity against methicillin-sensitive Staphylococcus aureus 10-14 after 18 to 24 hrs by NCCLS method; method in brief: as §2
# Staphylococcus aureus [6] = assay: Antibacterial activity against methicillin-sensitive Staphylococcus aureus 10-13 after 18 to 24 hrs by NCCLS method; method in brief: as §2
# Escherichia coli [7] = assay: Antibacterial activity against Escherichia coli 10-3 after 18 to 24 hrs by NCCLS method; method in brief: as §2
# [8] = test system: Staphylococcus epidermidis; assay: Antibacterial activity against methicillin-sensitive Staphylococcus epidermidis 10-11 after 18 to 24 hrs by NCCLS method; method in brief: as §2
# Pseudomonas aeruginosa [9] = assay: Antibacterial activity against Pseudomonas aeruginosa 10-12 after 18 to 24 hrs by NCCLS method; method in brief: as §2
# Staphylococcus aureus [10] = assay: Antibacterial activity against methicillin-resistant Staphylococcus aureus 10-13 after 18 to 24 hrs by NCCLS method; method in brief: as §1
# Enterococcus faecium [11] = assay: Antibacterial activity against Enterococcus faecium 10-6 after 18 to 24 hrs by NCCLS method; method in brief: as §2
# Escherichia coli [12] = assay: Antibacterial activity against extended spectrum beta-lactamases producing Escherichia coli 10-4 after 18 to 24 hrs by NCCLS method; method in brief: as §2
# Pseudomonas aeruginosa [13] = assay: Antibacterial activity against Pseudomonas aeruginosa 10-9 after 18 to 24 hrs by NCCLS method; method in brief: as §2
# Streptococcus pneumoniae [14] = assay: Antibacterial activity against Streptococcus pneumoniae 10-6 after 18 to 24 hrs by NCCLS method; method in brief: as §2
# Staphylococcus aureus [15] = assay: Antibacterial activity against methicillin-resistant Staphylococcus aureus 10-11 after 18 to 24 hrs by NCCLS method; method in brief: as §1
# Streptococcus pneumoniae [16] = assay: Antibacterial activity against Streptococcus pneumoniae 10-1 after 18 to 24 hrs by NCCLS method; method in brief: as §2
# Escherichia coli [17] = assay: Antibacterial activity against extended spectrum beta-lactamases producing Escherichia coli 10-2 after 18 to 24 hrs by NCCLS method; method in brief: as §2
# Escherichia coli [18] = assay: Antibacterial activity against extended spectrum beta-lactamases producing Escherichia coli 10-3 after 18 to 24 hrs by NCCLS method; method in brief: as §2
# Klebsiella pneumoniae [19] = assay: Antibacterial activity against Klebsiella pneumoniae 10-4 after 18 to 24 hrs by NCCLS method; method in brief: as §2
# [20] = test system: Staphylococcus epidermidis; assay: Antibacterial activity against methicillin-resistant Staphylococcus epidermidis 10-13 after 18 to 24 hrs by NCCLS method; method in brief: as §1
# Staphylococcus aureus [21] = assay: Antibacterial activity against Staphylococcus aureus ATCC 2592 after 18 to 24 hrs by NCCLS method; method in brief: as §2
# Pseudomonas aeruginosa [22] = assay: Antibacterial activity against Pseudomonas aeruginosa 10-5 after 18 to 24 hrs by NCCLS method; method in brief: as §2
# Klebsiella pneumoniae [23] = assay: Antibacterial activity against extended spectrum beta-lactamases producing Klebsiella pneumoniae 10-3 after 18 to 24 hrs by NCCLS method; method in brief: as §2
# Pseudomonas aeruginosa [24] = assay: Antibacterial activity against Pseudomonas aeruginosa 10-18 after 18 to 24 hrs by NCCLS method; method in brief: as §2
# Staphylococcus aureus [25] = assay: Antibacterial activity against methicillin-sensitive Staphylococcus aureus 10-11 after 18 to 24 hrs by NCCLS method; method in brief: as §2
# Escherichia coli [26] = assay: Antibacterial activity against Escherichia coli ATCC 25922 after 18 to 24 hrs by NCCLS method; method in brief: as §2
# [27] = test system: Staphylococcus epidermidis; assay: Antibacterial activity against methicillin-sensitive Staphylococcus epidermidis 10-15 after 18 to 24 hrs by NCCLS method; method in brief: as §1
# Klebsiella pneumoniae [28] = assay: Antibacterial activity against extended spectrum beta-lactamases producing Klebsiella pneumoniae 10-1 after 18 to 24 hrs by NCCLS method; method in brief: as §2
# Pseudomonas aeruginosa [29] = assay: Antibacterial activity against Pseudomonas aeruginosa 10-15 after 18 to 24 hrs by NCCLS method; method in brief: as §2
# Enterococcus faecalis [30] = assay: Antibacterial activity against Enterococcus faecalis 10-7 after 18 to 24 hrs by NCCLS method; method in brief: as §2
# Klebsiella pneumoniae [31] = assay: Antibacterial activity against Klebsiella pneumoniae 10-3 after 18 to 24 hrs by NCCLS method; method in brief: as §2
# Enterococcus faecium [32] = assay: Antibacterial activity against Enterococcus faecium 10-9 after 18 to 24 hrs by NCCLS method; method in brief: as §2
# Klebsiella pneumoniae [33] = assay: Antibacterial activity against Klebsiella pneumoniae 10-2 after 18 to 24 hrs by NCCLS method; method in brief: as §2
# Enterococcus faecalis [34] = assay: Antibacterial activity against Enterococcus faecalis 10-5 after 18 to 24 hrs by NCCLS method; method in brief: as §2
# [35] = test system: Mycobacterium tuberculosis; assay: Antimycobacterial activity against Mycobacterium tuberculosis H37Rv ATCC 27294 by microplate alamar blue assay
# Method in brief: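 Microplate Alamar Blue fluorescence assay on strain H37Rv ATCC 27294. MIC was the lowest concentration cutting fluorescence by ≥90% against the mean of replicate bacterium-only controls.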
# Enterococcus faecalis [36] = assay: Antibacterial activity against Enterococcus faecalis 10-6 after 18 to 24 hrs by NCCLS method; method in brief: as §2
# Pseudomonas aeruginosa [37] = assay: Antibacterial activity against Pseudomonas aeruginosa 10-20 after 18 to 24 hrs by NCCLS method; method in brief: as §2
# Escherichia coli [38] = assay: Antibacterial activity against Escherichia coli 10-1 after 18 to 24 hrs by NCCLS method; method in brief: as §2
Compound,MIC [1],MIC (Klebsiella pneumoniae [2]),MIC (Staphylococcus aureus [3]),MIC (Escherichia coli [4]),MIC (Staphylococcus aureus [5]),MIC (Staphylococcus aureus [6]),MIC (Escherichia coli [7]),MIC [8],MIC (Pseudomonas aeruginosa [9]),MIC (Staphylococcus aureus [10]),MIC (Enterococcus faecium [11]),MIC (Escherichia coli [12]),MIC (Pseudomonas aeruginosa [13]),MIC (Streptococcus pneumoniae [14]),MIC (Staphylococcus aureus [15]),MIC (Streptococcus pneumoniae [16]),MIC (Escherichia coli [17]),MIC (Escherichia coli [18]),MIC (Klebsiella pneumoniae [19]),MIC [20],further results
COc1cc(CN2CCN(c3cc4c(cc3F)c(=O)c(C(=O)O)cn4C3CC3)CC2)c([N+](=O)[O-])cc1OC,16 µg/mL,> 128 µg/mL,16 µg/mL,8 µg/mL,1 µg/mL,2 µg/mL,8 µg/mL,2 µg/mL,16 µg/mL,64 µg/mL,8 µg/mL,> 128 µg/mL,8 µg/mL,128 µg/mL,64 µg/mL,8 µg/mL,> 128 µg/mL,> 128 µg/mL,> 128 µg/mL,16 µg/mL,MIC (Staphylococcus aureus [21]): 1 µg/mL; MIC (Pseudomonas aeruginosa [22]): 8 µg/mL; MIC (Klebsiella pneumoniae [23]): > 128 µg/mL; MIC (Pseudomonas aeruginosa [24]): 8 µg/mL; MIC (Staphylococcus aureus [25]): 1 µg/mL; MIC (Escherichia coli [26]): 2 µg/mL; MIC [27]: 16 µg/mL; MIC (Klebsiella pneumoniae [28]): > 128 µg/mL; MIC (Pseudomonas aeruginosa [29]): 8 µg/mL; MIC (Enterococcus faecalis [30]): 16 µg/mL; MIC (Klebsiella pneumoniae [31]): 8 µg/mL; MIC (Enterococcus faecium [32]): 64 µg/mL; MIC (Klebsiella pneumoniae [33]): > 128 µg/mL; MIC (Enterococcus faecalis [34]): 16 µg/mL; MIC [35]: > 32 µg/mL; MIC (Enterococcus faecalis [36]): 128 µg/mL; MIC (Pseudomonas aeruginosa [37]): 4 µg/mL; MIC (Escherichia coli [38]): > 128 µg/mL
O=C(O)c1cn(C2CC2)c2cc(N3CCN(Cc4ccc(OCc5ccccc5)cc4)CC3)c(F)cc2c1=O,16 µg/mL,> 128 µg/mL,128 µg/mL,32 µg/mL,0.5 µg/mL,0.5 µg/mL,> 128 µg/mL,1 µg/mL,32 µg/mL,128 µg/mL,8 µg/mL,> 128 µg/mL,32 µg/mL,32 µg/mL,32 µg/mL,8 µg/mL,> 128 µg/mL,> 128 µg/mL,> 128 µg/mL,32 µg/mL,MIC (Staphylococcus aureus [21]): 4 µg/mL; MIC (Pseudomonas aeruginosa [22]): 16 µg/mL; MIC (Klebsiella pneumoniae [23]): > 128 µg/mL; MIC (Pseudomonas aeruginosa [24]): 64 µg/mL; MIC (Staphylococcus aureus [25]): 0.25 µg/mL; MIC (Escherichia coli [26]): 1 µg/mL; MIC [27]: 32 µg/mL; MIC (Klebsiella pneumoniae [28]): > 128 µg/mL; MIC (Pseudomonas aeruginosa [29]): 128 µg/mL; MIC (Enterococcus faecalis [30]): 32 µg/mL; MIC (Klebsiella pneumoniae [31]): 32 µg/mL; MIC (Enterococcus faecium [32]): 32 µg/mL; MIC (Klebsiella pneumoniae [33]): > 128 µg/mL; MIC (Enterococcus faecalis [34]): 8 µg/mL; MIC [35]: 32 µg/mL; MIC (Enterococcus faecalis [36]): 64 µg/mL; MIC (Pseudomonas aeruginosa [37]): 32 µg/mL; MIC (Escherichia coli [38]): > 128 µg/mL
